Results: ChEMBL document CHEMBL5126600, “Discovery of the First-in-Class G9a/GLP Covalent Inhibitors” (J Med Chem, 2022)

Key:
[1] = target: T1, Histone-lysine N-methyltransferase EHMT1 (Homo sapiens, UniProt Q9H9B1); assay: Binding affinity to human GLP (982 to 1266 residues) assessed as dissociation constant by isothermal titration calorimetry method
T1 sequence (Q9H9B1 whole entry): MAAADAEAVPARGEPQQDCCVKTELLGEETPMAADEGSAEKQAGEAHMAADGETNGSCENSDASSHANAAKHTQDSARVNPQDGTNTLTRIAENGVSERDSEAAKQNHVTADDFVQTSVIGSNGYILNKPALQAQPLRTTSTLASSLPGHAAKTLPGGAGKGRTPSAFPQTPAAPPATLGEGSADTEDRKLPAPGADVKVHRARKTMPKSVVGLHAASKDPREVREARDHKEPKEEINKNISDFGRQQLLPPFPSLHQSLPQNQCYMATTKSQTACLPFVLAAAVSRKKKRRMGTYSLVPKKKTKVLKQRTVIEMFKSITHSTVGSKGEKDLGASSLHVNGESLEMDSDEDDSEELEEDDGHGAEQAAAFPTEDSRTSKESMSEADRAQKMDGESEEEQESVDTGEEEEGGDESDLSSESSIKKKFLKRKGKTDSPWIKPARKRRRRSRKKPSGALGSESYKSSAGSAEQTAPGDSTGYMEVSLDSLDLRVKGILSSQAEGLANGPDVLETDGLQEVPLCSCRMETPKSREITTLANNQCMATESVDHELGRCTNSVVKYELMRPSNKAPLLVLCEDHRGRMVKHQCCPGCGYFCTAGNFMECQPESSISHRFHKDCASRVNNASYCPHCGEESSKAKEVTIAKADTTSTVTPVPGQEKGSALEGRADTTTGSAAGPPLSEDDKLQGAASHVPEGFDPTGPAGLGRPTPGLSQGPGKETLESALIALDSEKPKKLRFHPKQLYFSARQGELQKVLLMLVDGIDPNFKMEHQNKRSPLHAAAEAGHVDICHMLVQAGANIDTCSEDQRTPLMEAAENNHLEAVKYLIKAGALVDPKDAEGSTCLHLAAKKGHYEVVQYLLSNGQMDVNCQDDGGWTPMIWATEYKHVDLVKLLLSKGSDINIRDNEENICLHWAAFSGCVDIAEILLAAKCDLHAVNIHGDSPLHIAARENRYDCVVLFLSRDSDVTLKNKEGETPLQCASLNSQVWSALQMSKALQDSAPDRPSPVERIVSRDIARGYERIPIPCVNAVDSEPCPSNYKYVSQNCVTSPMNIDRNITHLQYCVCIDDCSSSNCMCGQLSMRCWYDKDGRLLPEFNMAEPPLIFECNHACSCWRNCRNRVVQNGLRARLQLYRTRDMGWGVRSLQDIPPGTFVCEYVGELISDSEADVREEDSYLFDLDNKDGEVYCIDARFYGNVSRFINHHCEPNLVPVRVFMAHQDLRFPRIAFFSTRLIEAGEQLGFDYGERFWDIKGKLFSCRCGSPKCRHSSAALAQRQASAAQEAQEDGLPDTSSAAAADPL
How it was run: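 ITC at 25 °C in 50 mM Tris-HCl pH 7.5, 150 mM NaCl, 1% DMSO; 500 μM compound in syringe titrated into 50 μM G9a or GLP catalytic domain in cell (initial 0.4 μL injection then 13 injections), stirring 750 rpm; run time about 50 min; single binding site fit; mean ± SD of two independent measurements.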

[2] = target: Histone-lysine N-methyltransferase EZH1 (Homo sapiens) (UniProt Q92800); assay: Inhibition of N-terminal His-tagged full-length recombinant human EZH1 ( 2 to 747 residues) expressed in baculovirus expression system at 1 uM using 3H-SAM as a substrate relative to control
Chain of Histone-lysine N-methyltransferase EZH1 (Homo sapiens) (Q92800 whole entry, the tested form may be a part): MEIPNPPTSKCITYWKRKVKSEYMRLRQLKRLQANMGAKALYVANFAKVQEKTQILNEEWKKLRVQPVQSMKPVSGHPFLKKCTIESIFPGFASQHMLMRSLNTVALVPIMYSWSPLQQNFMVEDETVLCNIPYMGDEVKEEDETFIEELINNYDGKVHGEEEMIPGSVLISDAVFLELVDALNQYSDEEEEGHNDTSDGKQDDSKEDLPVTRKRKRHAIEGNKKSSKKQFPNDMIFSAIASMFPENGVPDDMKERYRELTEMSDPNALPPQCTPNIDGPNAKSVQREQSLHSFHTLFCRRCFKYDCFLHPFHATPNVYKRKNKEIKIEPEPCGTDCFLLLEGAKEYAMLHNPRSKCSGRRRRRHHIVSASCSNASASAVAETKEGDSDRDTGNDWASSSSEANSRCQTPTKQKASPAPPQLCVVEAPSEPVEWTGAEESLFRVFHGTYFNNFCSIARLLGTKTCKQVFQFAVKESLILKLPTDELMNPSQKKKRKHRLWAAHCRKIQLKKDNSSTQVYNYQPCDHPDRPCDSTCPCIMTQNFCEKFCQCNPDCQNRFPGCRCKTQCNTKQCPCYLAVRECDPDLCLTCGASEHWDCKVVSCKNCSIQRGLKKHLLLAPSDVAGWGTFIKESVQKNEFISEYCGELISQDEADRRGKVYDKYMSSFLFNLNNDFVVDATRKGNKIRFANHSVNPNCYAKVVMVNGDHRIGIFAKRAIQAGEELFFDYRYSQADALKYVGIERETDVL
How it was run: (§1)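 Contracted 3H-SAM methyl-transfer scintillation proximity assay against a panel of methyltransferases; compound tested at 1 μM in duplicate; inhibition expressed as percent of control enzyme activity.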

[3] = target: Protein arginine N-methyltransferase 1 (Homo sapiens) (UniProt Q99873); assay: Inhibition of N-terminal GST tagged PRMT1 (2 to 371 residues) (unknown origin) expressed in Escherichia coli at 1 uM using 3H-SAM as a substrate relative to control; how it was run: as §1
Chain of Protein arginine N-methyltransferase 1 (Homo sapiens) (Q99873 whole entry, looked up, the tested form may be a part): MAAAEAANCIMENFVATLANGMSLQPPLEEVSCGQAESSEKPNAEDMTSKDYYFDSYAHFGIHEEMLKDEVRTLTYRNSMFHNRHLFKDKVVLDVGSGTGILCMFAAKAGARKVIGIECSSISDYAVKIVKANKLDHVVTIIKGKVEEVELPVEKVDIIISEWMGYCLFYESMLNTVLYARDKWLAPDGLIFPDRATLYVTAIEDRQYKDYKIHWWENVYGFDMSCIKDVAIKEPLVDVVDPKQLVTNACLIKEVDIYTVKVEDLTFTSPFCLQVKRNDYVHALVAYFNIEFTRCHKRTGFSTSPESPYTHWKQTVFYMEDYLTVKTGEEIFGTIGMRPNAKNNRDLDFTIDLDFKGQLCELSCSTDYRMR

[4] = target: Protein arginine N-methyltransferase 3 (Homo sapiens) (UniProt O60678); assay: Inhibition of N-terminal His-tagged PRMT3 (2 to 531 residues)(unknown origin) expressed in Escherichia coli at 1 uM using 3H-SAM as a substrate relative to control; how it was run: as §1
Chain of Protein arginine N-methyltransferase 3 (Homo sapiens) (O60678 2-531 limits assumed): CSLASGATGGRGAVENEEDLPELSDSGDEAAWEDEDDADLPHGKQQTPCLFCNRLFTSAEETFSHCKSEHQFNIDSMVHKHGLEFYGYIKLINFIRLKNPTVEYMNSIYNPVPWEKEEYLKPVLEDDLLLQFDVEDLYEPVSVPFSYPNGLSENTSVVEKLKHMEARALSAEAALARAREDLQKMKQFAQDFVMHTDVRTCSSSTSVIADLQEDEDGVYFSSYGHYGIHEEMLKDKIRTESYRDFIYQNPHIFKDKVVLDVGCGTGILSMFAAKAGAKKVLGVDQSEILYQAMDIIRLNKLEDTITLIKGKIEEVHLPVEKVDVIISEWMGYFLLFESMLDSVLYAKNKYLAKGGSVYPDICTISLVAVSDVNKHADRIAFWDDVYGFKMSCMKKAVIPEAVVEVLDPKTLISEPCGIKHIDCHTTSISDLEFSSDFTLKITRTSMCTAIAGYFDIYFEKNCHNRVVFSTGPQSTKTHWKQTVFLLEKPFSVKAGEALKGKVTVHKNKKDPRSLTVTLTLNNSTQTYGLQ

[5] = target: Histone-arginine methyltransferase CARM1 (Homo sapiens) (UniProt Q86X55); assay: Inhibition of N-terminal GST-tagged PRMT4 (2 to 608 residues)(unknown origin) expressed in Escherichia coli at 1 uM using 3H-SAM as a substrate relative to control; how it was run: as §1
Chain of Histone-arginine methyltransferase CARM1 (Homo sapiens) (Q86X55 whole entry, the tested form may be a part): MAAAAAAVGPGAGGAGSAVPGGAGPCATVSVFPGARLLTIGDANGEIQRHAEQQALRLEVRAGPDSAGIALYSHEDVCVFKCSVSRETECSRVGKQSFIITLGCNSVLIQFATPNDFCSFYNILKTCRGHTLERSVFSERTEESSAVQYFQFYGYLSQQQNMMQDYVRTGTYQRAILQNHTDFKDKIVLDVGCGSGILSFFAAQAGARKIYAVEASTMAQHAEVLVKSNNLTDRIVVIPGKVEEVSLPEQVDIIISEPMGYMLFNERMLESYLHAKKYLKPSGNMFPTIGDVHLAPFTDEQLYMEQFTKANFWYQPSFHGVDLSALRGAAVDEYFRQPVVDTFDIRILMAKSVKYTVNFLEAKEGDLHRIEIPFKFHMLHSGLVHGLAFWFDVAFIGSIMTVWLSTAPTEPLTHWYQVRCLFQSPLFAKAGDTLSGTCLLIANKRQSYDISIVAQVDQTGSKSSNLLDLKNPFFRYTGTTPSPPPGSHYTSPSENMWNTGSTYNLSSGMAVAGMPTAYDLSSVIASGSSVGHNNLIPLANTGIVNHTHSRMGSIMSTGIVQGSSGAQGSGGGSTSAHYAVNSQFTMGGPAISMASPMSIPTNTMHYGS

[6] = target: Histone-lysine N-methyltransferase EHMT1 (Homo sapiens) (UniProt Q9H9B1); assay: Inhibition of human GLP (982 to 1266 residues) assessed as covalent modification by measuring GLP adduct formation by mass spectrometry; conditions: time <= 120.0 min, TDE = time-dependent effect
How it was run: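 Purified G9a or GLP catalytic domain (5 μM) in 50 mM Tris-HCl pH 7.5, 150 mM NaCl incubated with 50 μM compound or DMSO at room temperature (1 h, or 30 and 60 min in time course); intact mass by ESI LC/MS-TOF; adduct % = adduct/(protein + adduct) × 100.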

C=CC(=O)Nc1cc(NC2CCN(C(C)C)CC2)c2cc(OC)c(OCCCN3CCCC3)cc2n1
Kd [1]: 46 nM
inhibition [2]: < 50%
inhibition [3]: < 50%
inhibition [4]: < 50%
inhibition [5]: < 50%
inhibition [6]: Tde
